For experiment [1], the system named is A549. Briefly: Cytotoxicity against human A549 cells after 72 hrs by MTT assay. It is filed as functional, cell-based. The conditions noted are these: A549, 72 h. In a few lines: (§1)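 MTT growth-inhibition assay; IC50 values given as mean ± SD of triplicates.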
(In general: Formazan colour is commonly taken as a measure of viable cells.)

The subject of experiment [2] is A549. Briefly: Inhibition of NFkappa B in human A549 cells assessed as decrease in c-myc protein expression after 24 to 48 hrs by Western blot analysis. The experiment is classed as cell-based. The method in brief:
(§2)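 A549 cells treated at 1, 2.5 and 5 μM. Timepoints: IκBα 24 h, p65 24 h, c-myc 24 and 48 h. Total cell lysates resolved on 10% polyacrylamide gels and immunoblotted with protein-specific antibodies. β-actin and GAPDH serve as internal controls. Mean ± SD of triplicates.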

The subject of experiment [3] is A549. Put plainly: Induction of apoptosis in human A549 cells at 1 uM after 24 hrs by annexinV-propidium iodide staining-based flow cytometric analysis (reference value: 10.81%). The experiment is classed as functional.
Experiment [4] concerns A549. Put plainly: Down regulation of c-myc gene expression in human A549 cells after 24 to 48 hrs by qRT-PCR analysis. It is filed as functional, cell-based. On the technique in general: In qPCR the cycle at which signal appears reflects the starting amount.
The test system of experiment [5] is A-375. Briefly: Cytotoxicity against human A375 cells after 72 hrs by MTT assay. The experiment is classed as functional, cell-based. The conditions noted are these: A-375, 72 h. In a few lines:
as §1

Experiment [6] is described as follows: Cytotoxicity against human HO8910 cells after 72 hrs by MTT assay. The conditions noted are these: HO-8910, 72 h. The experiment is classed as functional, cell-based. The method in brief: as §1
Experiment [7] deals with HepG2. Put plainly: Cytotoxicity against human HepG2 cells after 72 hrs by MTT assay. The experiment is classed as functional, cell-based. The conditions noted are these: HepG2, 72 h. The method in brief:
as §1

Experiment [8] relates to A549. Put plainly: Inhibition of NFkappa B in human A549 cells assessed as down regulation of NF-kappaB p65 protein expression after 24 hrs by Western blot analysis. The experiment is classed as cell-based. In a few lines: as §2
For orientation: Immunoblotting shows a protein as a band on a membrane.

The test system of experiment [9] is A549. Put plainly: Induction of apoptosis in human A549 cells at 5 uM after 24 hrs by annexinV-propidium iodide staining-based flow cytometric analysis (reference value: 10.81%). It is filed as functional.
Experiment [10] is described as follows: Cytotoxicity against human CNE1 cells after 72 hrs by MTT assay. The experiment is classed as functional, cell-based. The conditions noted are these: CNE. In a few lines: as §1
Experiment [11] deals with A549. Put plainly: Induction of IkappaBalpha protein expression in human A549 cells after 24 hrs by Western blot analysis. The experiment is classed as functional, cell-based. The method in brief:
as §2

Experiment [12] relates to Bel-7402. Put plainly: Cytotoxicity against human Bel7402 cells after 72 hrs by MTT assay. The experiment is classed as functional, cell-based. As to conditions: Bel-7402, 72 h. In a few lines: as §1
In experiment [13] the test system is A549. Briefly: Induction of apoptosis in human A549 cells at 2.5 uM after 24 hrs by annexinV-propidium iodide staining-based flow cytometric analysis (reference value: 10.81%). It is filed as functional.
In experiment [14] the test system is A549. Briefly: Inhibition of NFkappa B in human A549 cells assessed as down regulation of NF-kappaB p65 protein expression at 1 to 5 uM by Western blot analysis. As to conditions: TDE = time-dependent effect. The experiment is classed as cell-based. In a few lines: as §2
Experiment [15] relates to A549. Briefly: Inhibition of NFkappa B in human A549 cells assessed as decrease in c-myc protein expression at 1 to 5 uM by Western blot analysis. It is filed as cell-based. As to conditions: TDE = time-dependent effect. In a few lines:
as §2

Structures are written as SMILES.

One may read the IC50 as the midpoint of a concentration-inhibition curve. Read a high IC50 as weaker potency.

Regarding `Clc1ccc(-c2nc3c4cccnc4c4ncccc4c3[nH]2)cc1`, in experiment [1], the IC50 turned out to be 1060 nM.

For `Brc1ccc(-c2nc3c4cccnc4c4ncccc4c3[nH]2)cc1`, the inhibition entry was “Dose-dependent effect” in [2], “Dose-dependent effect” in [8], “tde” in experiment [14] and “tde” in [15]. Further, the Activity in experiment [3] is 35.26%; in experiment [4], “Dose-dependent effect”; in [9] it was 50.94%; in experiment [11], “Dose-dependent effect”; in [13], 43.26%. Further, the half-inhibitory concentration (IC50) in experiment [5] was found to be 980 nM; in experiment [6], 1560 nM; in experiment [1], 850 nM; in [7] it was 4300 nM; in [10] it was 1200 nM; in [12], 5800 nM.

`CC(C)Oc1ccc(-c2nc3c4cccnc4c4ncccc4c3[nH]2)cc1` registered a half-inhibitory concentration (IC50) in experiment [1] of 31900 nM.

In experiment [1], `CCCCOc1ccc(-c2nc3c4cccnc4c4ncccc4c3[nH]2)cc1` gave a half-inhibitory concentration (IC50) of 35500 nM.

As for `Cc1ccc(-c2nc3c4cccnc4c4ncccc4c3[nH]2)cc1`, the half-inhibitory concentration (IC50) in experiment [1] was 1330 nM.

`CCOc1ccc(-c2nc3c4cccnc4c4ncccc4c3[nH]2)cc1` gave a concentration for half-maximal inhibition (IC50) in [1] of 1960 nM.

Turning to `CCCOc1ccc(-c2nc3c4cccnc4c4ncccc4c3[nH]2)cc1`, half-maximal inhibition in experiment [1] (IC50) required 18000 nM.

`FC(F)(F)c1ccc(-c2nc3c4cccnc4c4ncccc4c3[nH]2)cc1`: in experiment [1], the IC50 was determined as 1730 nM.

On to `COc1ccc(-c2nc3c4cccnc4c4ncccc4c3[nH]2)cc1`, for which half-maximal inhibition in [1] (IC50) required 1360 nM.

The molecule `Fc1ccc(-c2nc3c4cccnc4c4ncccc4c3[nH]2)cc1` registered an IC50 in experiment [1] of 1090 nM.

The record behind these values is ChEMBL document CHEMBL1933059, “Imidazo [4,5f][1,10] phenanthroline derivatives as inhibitor of c-myc gene expression in A549 cells via NF-κB pathway” (Bioorg Med Chem Lett, 2012).
